Experimental data published in ChEMBL document CHEMBL1154152, “Synthesis of some novel bioactive 4-oxy/thio substituted-1H-pyrazol-5(4H)-ones via efficient cross-Claisen condensation” (2009).
Converted amounts (≈) assume the structure as drawn.

Assays:
Assay type in all cases: functional
[1] = tested on: Staphylococcus aureus; assay: Antibacterial activity against Staphylococcus aureus ATCC 25923 after 24 hrs by disk diffusion method; details: for MIC: Staphylococcus aureus, ATCC 25923, 24 h
Summary of the method: (§1)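 Discs with each concentration, in triplicate, on nutrient agar seeded with fresh bacteria. Incubated 37 °C for 24 h, with solvent and growth controls. Zones of inhibition and MIC recorded.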

[2] = tested on: Aspergillus flavus; assay: Antifungal activity against Aspergillus flavus at 10 to 50 ug/ml after 3 to 4 days by serial plate dilution method
[3] = tested on: Pseudomonas aeruginosa; assay: Antibacterial activity against Pseudomonas aeruginosa ATTC 27853 after 24 hrs by disk diffusion method; details: for MIC: Pseudomonas aeruginosa, ATTC 27853, 24 h; summary of the method: as §1
[4] = tested on: Trichophyton mentagrophytes; assay: Antifungal activity against Trichophyton mentagrophytes at 10 to 50 ug/ml after 3 to 4 days by serial plate dilution method
[5] = tested on: Talaromyces marneffei; assay: Antifungal activity against Penicillium marneffei after 3 to 4 days by serial plate dilution method
Summary of the method: (§2)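 Sabouraud's agar made from peptone, D-glucose and agar, pH 5.7, and lawned with a fungal spore suspension in normal saline. Wells cut with an agar punch received 10–50 mg/ml test compound in DMSO; DMSO-only control plates. Triplicate plates kept at 37 °C for 3–4 days.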

[6] = tested on: Escherichia coli; assay: Antibacterial activity against Escherichia coli ATTC 25922 after 24 hrs by disk diffusion method; details: for MIC: Escherichia coli, ATTC 25922, 24 h; summary of the method: as §1
[7] = tested on: Aspergillus flavus; assay: Antifungal activity against Aspergillus flavus after 3 to 4 days by serial plate dilution method; summary of the method: as §2
[8] = tested on: Trichophyton mentagrophytes; assay: Antifungal activity against Trichophyton mentagrophytes after 3 to 4 days by serial plate dilution method
[9] = tested on: Klebsiella sp.; assay: Antibacterial activity against Klebsiella sp. after 24 hrs by disk diffusion method; details: for MIC: Klebsiella sp., 24 h; summary of the method: as §1
[10] = tested on: Talaromyces marneffei; assay: Antifungal activity against Penicillium marneffei at 10 to 50 ug/ml after 3 to 4 days by serial plate dilution method
[11] = tested on: Aspergillus fumigatus; assay: Antifungal activity against Aspergillus fumigatus at 10 to 50 ug/ml after 3 to 4 days by serial plate dilution method
[12] = tested on: Aspergillus fumigatus; assay: Antifungal activity against Aspergillus fumigatus after 3 to 4 days by serial plate dilution method

| MIC [1] [µg/mL] | MIC [3] [µg/mL] | MIC [5] [µg/mL] | MIC [6] [µg/mL] | MIC [7] [µg/mL] | MIC [8] [µg/mL] | MIC [9] [µg/mL] | MIC [12] [µg/mL] | Compound | inhibition zone (IZ) [1] [mm] | inhibition zone (IZ) [2] [mm] | inhibition zone (IZ) [3] [mm] | inhibition zone (IZ) [4] [mm] | inhibition zone (IZ) [6] [mm] | inhibition zone (IZ) [9] [mm] | inhibition zone (IZ) [10] [mm] | inhibition zone (IZ) [11] [mm] |
| --- | --- | --- | --- | --- | --- | --- | --- | --- | --- | --- | --- | --- | --- | --- | --- | --- |
| 6.25 (≈ 22.1 µM) | 6.25 (≈ 22.1 µM) | 6.25 (≈ 22.1 µM) | 6.25 (≈ 22.1 µM) | 6.25 (≈ 22.1 µM) | 6.25 (≈ 22.1 µM) | 6.25 (≈ 22.1 µM) | 6.25 (≈ 22.1 µM) | O=C1NN=C(COc2ccccc2)C1Oc1ccccc1 (configuration not stated) | 18 | 20 | 16 | 19 | 17 | 19 | 18 | 21 |
| 6.25 (≈ 25.2 µM) | 6.25 (≈ 25.2 µM) | 6.25 (≈ 25.2 µM) | 6.25 (≈ 25.2 µM) | 6.25 (≈ 25.2 µM) | 6.25 (≈ 25.2 µM) | 6.25 (≈ 25.2 µM) | 6.25 (≈ 25.2 µM) | CC(C)CC1=NNC(=O)C1Sc1ccccc1 (configuration not stated) | 19 | 18 | 18 | 21 | 21 | 21 | 18 | 18 |
| 6.25 (≈ 28.4 µM) | 50 (≈ 227 µM) | 50 (≈ 227 µM) | 25 (≈ 114 µM) | 50 (≈ 227 µM) | 50 (≈ 227 µM) | 50 (≈ 227 µM) | 50 (≈ 227 µM) | COc1ccc(OC2C(=O)NN=C2C)cc1 (configuration not stated) | 19 | <10 | <10 | <10 | 11 | <10 | <10 | <10 |
| 6.25 (≈ 21 µM) | 6.25 (≈ 21 µM) | 6.25 (≈ 21 µM) | 25 (≈ 83.8 µM) | 6.25 (≈ 21 µM) | 6.25 (≈ 21 µM) | 6.25 (≈ 21 µM) | 6.25 (≈ 21 µM) | CCC1=NN(c2ccc(F)cc2)C(=O)C1Oc1ccccc1 (configuration not stated) | 16 | 19 | 18 | 21 | 14 | 20 | 17 | 21 |
| 6.25 (≈ 28.4 µM) | 6.25 (≈ 28.4 µM) | 6.25 (≈ 28.4 µM) | 25 (≈ 114 µM) | 6.25 (≈ 28.4 µM) | 6.25 (≈ 28.4 µM) | 6.25 (≈ 28.4 µM) | 6.25 (≈ 28.4 µM) | COCC1=NNC(=O)C1Oc1ccccc1 (configuration not stated) | 17 | 18 | 17 | 17 | 12 | 20 | 17 | 20 |
| 6.25 (≈ 22.1 µM) | 6.25 (≈ 22.1 µM) | 6.25 (≈ 22.1 µM) | 25 (≈ 88.4 µM) | 6.25 (≈ 22.1 µM) | 6.25 (≈ 22.1 µM) | 6.25 (≈ 22.1 µM) | 6.25 (≈ 22.1 µM) | CC(C)CC1=NNC(=O)C1Sc1ccc(Cl)cc1 (configuration not stated) | 18 | 18 | 17 | 19 | 11 | 16 | 20 | 17 |
| 6.25 (≈ 22.1 µM) | 6.25 (≈ 22.1 µM) | 6.25 (≈ 22.1 µM) | 25 (≈ 88.3 µM) | 6.25 (≈ 22.1 µM) | 6.25 (≈ 22.1 µM) | 6.25 (≈ 22.1 µM) | 6.25 (≈ 22.1 µM) | CC1=NNC(=O)C1OCc1cccc(Br)c1 (configuration not stated) | 21 | 19 | 18 | 20 | 11 | 19 | 18 | 18 |
| 6.25 (≈ 26.9 µM) | 6.25 (≈ 26.9 µM) | 6.25 (≈ 26.9 µM) | 6.25 (≈ 26.9 µM) | 6.25 (≈ 26.9 µM) | 6.25 (≈ 26.9 µM) | 6.25 (≈ 26.9 µM) | 6.25 (≈ 26.9 µM) | CC(C)(C)C1=NNC(=O)C1Oc1ccccc1 (configuration not stated) | 16 | 16 | 20 | 19 | 18 | 18 | 21 | 18 |
|  |  | 6.25 |  | 3.12 | 3.12 |  | 6.25 | Cc1cc(C2CCCCC2)n(O)c(=O)c1.NCCO [CICLOPIROX OLAMINE] |  | 27 |  | 27 |  |  | 23 | 26 |
| 6.25 (≈ 25.4 µM) | 6.25 (≈ 25.4 µM) | 6.25 (≈ 25.4 µM) | 25 (≈ 101 µM) | 6.25 (≈ 25.4 µM) | 6.25 (≈ 25.4 µM) | 6.25 (≈ 25.4 µM) | 6.25 (≈ 25.4 µM) | CC(C)CC1=NN(C)C(=O)C1Oc1ccccc1 (configuration not stated) | 19 | 18 | 19 | 18 | 12 | 17 | 19 | 16 |
| 6.25 (≈ 30.6 µM) | 6.25 (≈ 30.6 µM) | 6.25 (≈ 30.6 µM) | 6.25 (≈ 30.6 µM) | 6.25 (≈ 30.6 µM) | 6.25 (≈ 30.6 µM) | 6.25 (≈ 30.6 µM) | 6.25 (≈ 30.6 µM) | CCC1=NNC(=O)C1Oc1ccccc1 (configuration not stated) | 19 | 21 | 20 | 16 | 18 | 16 | 18 | 17 |
| 6.25 (≈ 26.7 µM) | 6.25 (≈ 26.7 µM) | 6.25 (≈ 26.7 µM) | 6.25 (≈ 26.7 µM) | 6.25 (≈ 26.7 µM) | 6.25 (≈ 26.7 µM) | 6.25 (≈ 26.7 µM) | 6.25 (≈ 26.7 µM) | CC(C)C1=NNC(=O)C1Sc1ccccc1 (configuration not stated) | 20 | 18 | 17 | 16 | 18 | 16 | 19 | 20 |
| 6.25 (≈ 25 µM) | 50 (≈ 200 µM) | 50 (≈ 200 µM) | 50 (≈ 200 µM) | 50 (≈ 200 µM) | 50 (≈ 200 µM) | 50 (≈ 200 µM) | 50 (≈ 200 µM) | COCC1=NNC(=O)C1SCc1ccccc1 (configuration not stated) | 17 | <10 | <10 | <10 | <10 | <10 | <10 | <10 |
| 6.25 (≈ 26.7 µM) | 6.25 (≈ 26.7 µM) | 6.25 (≈ 26.7 µM) | 6.25 (≈ 26.7 µM) | 6.25 (≈ 26.7 µM) | 6.25 (≈ 26.7 µM) | 6.25 (≈ 26.7 µM) | 6.25 (≈ 26.7 µM) | CCC1=NNC(=O)C1SCc1ccccc1 (configuration not stated) | 16 | 17 | 20 | 17 | 17 | 17 | 19 | 17 |
| 6.25 (≈ 30.3 µM) | 6.25 (≈ 30.3 µM) | 6.25 (≈ 30.3 µM) | 25 (≈ 121 µM) | 6.25 (≈ 30.3 µM) | 6.25 (≈ 30.3 µM) | 6.25 (≈ 30.3 µM) | 6.25 (≈ 30.3 µM) | CC1=NNC(=O)C1Sc1ccccc1 (configuration not stated) | 18 | 16 | 19 | 18 | 13 | 16 | 21 | 17 |
| 6.25 (≈ 21.8 µM) | 50 (≈ 174 µM) | 50 (≈ 174 µM) | 25 (≈ 87.2 µM) | 50 (≈ 174 µM) | 50 (≈ 174 µM) | 50 (≈ 174 µM) | 50 (≈ 174 µM) | O=C1NN=C(c2ccc(Cl)cc2)C1Oc1ccccc1 (configuration not stated) | 21 | <10 | <10 | <10 | 12 | <10 | <10 | <10 |
| 6.25 (≈ 18.3 µM) | 6.25 (≈ 18.3 µM) | 6.25 (≈ 18.3 µM) | 25 (≈ 73 µM) | 6.25 (≈ 18.3 µM) | 6.25 (≈ 18.3 µM) | 6.25 (≈ 18.3 µM) | 6.25 (≈ 18.3 µM) | CC(C)CC1=NN(c2ccc(F)cc2)C(=O)C1Sc1ccccc1 (configuration not stated) | 19 | 20 | 20 | 18 | 13 | 19 | 19 | 19 |

| Compound | MIC [1] [µg/mL] | MIC [3] [µg/mL] | MIC [5] [µg/mL] | MIC [6] [µg/mL] | MIC [7] [µg/mL] | MIC [8] [µg/mL] | MIC [9] [µg/mL] | MIC [12] [µg/mL] | inhibition zone (IZ) [1] [mm] | inhibition zone (IZ) [2] [mm] | inhibition zone (IZ) [3] [mm] | inhibition zone (IZ) [4] [mm] | inhibition zone (IZ) [6] [mm] | inhibition zone (IZ) [9] [mm] | inhibition zone (IZ) [10] [mm] | inhibition zone (IZ) [11] [mm] |
| --- | --- | --- | --- | --- | --- | --- | --- | --- | --- | --- | --- | --- | --- | --- | --- | --- |
| O=C(O)c1cn(C2CC2)c2cc(N3CCNCC3)c(F)cc2c1=O [CIPROFLOXACIN] | 6.25 (≈ 18.9 µM) | 6.25 (≈ 18.9 µM) |  | 6.25 (≈ 18.9 µM) |  |  | 6.25 (≈ 18.9 µM) |  | 23 |  | 28 |  | 32 | 24 |  |  |
